Assay results as given in ChEMBL document CHEMBL3632592, “Identification of Highly Promising Antioxidants/Neuroprotectants Based on Nucleoside 5'-Phosphorothioate Scaffold. Synthesis, Activity, and Mechanisms of Action” (J Med Chem, 2015).

Key:
[1] = Drug level in RPMI-1640 medium treated with ADP at 37 degC measured over 24 hrs by HPLC analysis; format: physicochemical
How it was run: (§1)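 Incubation in human blood serum and in RPMI-1640 at 37 °C for 0.5–24 h. The HPLC peak integration of each nucleotide is followed over time, and half-life comes from the decay. The products AMP and adenosine are seen as HPLC peaks.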

Serum [2] = assay: Drug level in human serum treated with ADP at 37 degC measured over 24 hrs by HPLC analysis; format: ADME, cell-free; how it was run: as §1
[3] = Neuroprotective activity against Fe2+-induced oxidative damage in rat primary cortical neurons assessed as cell viability after 24 hrs by MTT assay; format: functional, cell-based; settings: Cerebral cortex neuron
How it was run: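 Rat (1-day-old) cortical neurons were grown serum-free in DMEM/F12 with B-27 on poly-ornithine, treated with Ara-C and cultured 5 d. Cells were pretreated with nucleotide (0.01–25 µM), then exposed to FeSO4 3 µM final for 24 h. MTT 1 mg/mL was added for 2 h at 37 °C, formazan dissolved in DMSO, A550 read. Viability given as % of vehicle control; three independent experiments in triplicate.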

[4] = Half life of the compound in RPMI-1640 medium at 37 degC by HPLC analysis; format: ADME
How it was run: (§2)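 Nucleotides were incubated in human blood serum or RPMI-1640 at 37 °C for 0.5–24 h. Hydrolysis was followed by the change in HPLC peak integration of each analogue over time, and half-life was derived from this.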

[5] = Half life in human serum at 37 degC by HPLC analysis; format: ADME, cell-free; how it was run: as §2
[6] = Antioxidant activity assessed as ABTS radical scavenging activity after 7 mins; format: physicochemical
How it was run: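 ABTS radical cation made from 7 mM ABTS with 2.45 mM persulfate (final), kept in the dark at room temperature 12–16 h. It was then diluted in water pH 7.4 to A734 0.80 and mixed with compound or Trolox standard (final 0–60 µM). A734 was read at 7 min. Percent inhibition plotted against concentration; at least three runs, in triplicate.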

[7] = Antioxidant activity assessed as inhibition of Fe2+-induced DMPO-OH adduct formation from H2O2 preincubated for 30 secs followed by DMPO/H2O2 addition measured after 150 secs by ESR analysis; format: physicochemical
How it was run: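 Fenton/ESR spin trapping: 1 mM ammonium iron(II) sulfate was added to 5–500 µM compound, then Tris buffer pH 7.4 (final pH 7.2–7.4). After 30 s, 100 mM DMPO and 100 mM H2O2 were added (stock concentrations). The ESR spectrum was recorded 150 s after H2O2, at room temperature. DMPO-OH adduct expressed as % of control containing FeSO4, H2O2 and DMPO only.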

Serum [8] = assay: Drug metabolism in human serum assessed as formation of adenosine at 37 degC measured over 24 hrs by HPLC analysis; format: ADME, cell-free; how it was run: as §1
[9] = Metal chelating activity assessed as inhibition of Fe2+-ferrozine complex formation after 10 mins; format: physicochemical
How it was run: (§3)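 Competitive ferrozine assay. FeSO4 (final 10 µM) and ferrozine (final 20 µM) are mixed with nucleotide in DDW at final 25–200 µM and agitated 10 min at room temperature. Absorbance of the Fe(II)-ferrozine complex is read at 562 nm with and without compound, and inhibition of complex formation is calculated. Three experiments, mean ± S.D.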

[10] = Metal chelating activity assessed as inhibition of Fe2+-ferrozine complex formation at 200 uM after 10 mins relative to control; format: physicochemical; how it was run: as §3

Row | SMILES | Drug metabolism [1] | Drug metabolism (Serum [2]) | EC50 [3] | half-life [4] | half-life [5] | IC50 [6] | IC50 [7] | Drug metabolism (Serum [8]) | IC50 [9] | inhibition (INH) [10]
1 | Nc1ncnc2c1ncn2[C@@H]1O[C@H](CO)[C@@H](O)[C@H]1O [ADENOSINE] | metabolite_detected | metabolite_detected | – | – | – | – | – | – | – | –
2 | Nc1ncnc2c1ncn2[C@@H]1O[C@H](COP(=O)(O)OP(=O)(O)O)[C@@H](O)[C@H]1O [ADENOSINE DIPHOSPHATE] | – | – | 19 µM | 1.5 h | 1.5 h | 30 µM | 170 µM | metabolite_detected | > 200 µM | 40%
